According to ChEMBL document CHEMBL3627671, “Novel derivatives of nitro-substituted salicylic acids: Synthesis, antimicrobial activity and cytotoxicity” (Bioorg Med Chem, 2015):
In brackets after ≈: the same amount, converted by molar mass.

Key:
Enterococcus sp. [1] = experiment: Antibacterial activity against Enterococcus sp. J 14365/08 after 48 hrs by microdilution broth method; format: functional; details: J 14365/08, 48 h
In short: (§1)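 Mueller-Hinton broth microdilution (modified M07-A07), pH 7.4 (±0.2). Compounds dissolved in DMSO, tested at final 500 to 0.49 µmol/L. Inoculum in sterile water matched to 0.5 McFarland. Incubated in the dark, humid atmosphere, 35 °C, read at 24 and 48 h visually and at 540 nm. MIC taken as ≥95% growth reduction (IC95) versus control.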

Mycobacterium kansasii [2] = experiment: Antimycobacterial activity against Mycobacterium kansasii 6509/96 after 7 days; format: functional; details: 6509/96, 168 h
In short: (§2)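 Šula's semisynthetic medium micromethod at 37 °C, read after 7, 14 and 21 days. The 1.0 McFarland suspension was diluted 10^-4. MIC determined. 6509/96 is a clinical isolate.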

Staphylococcus aureus [3] = experiment: Antibacterial activity against methicillin-resistant Staphylococcus aureus H 5996/08 after 48 hrs by microdilution broth method; format: functional; details: H 5996/08, 48 h
Nakaseomyces glabratus [4] = experiment: Antifungal activity against Candida glabrata 20/I after 48 hrs by microdilution broth method; format: functional
In short: (§3)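 CLSI M27-A3 broth microdilution in RPMI 1640 with glutamine, buffered to pH 7.0 with MOPS; DMSO diluent. Yeast inoculum 5 × 10^3 ± 0.2 CFU/mL. Moulds grown on Sabouraud agar 3–10 days before spore harvest, final inoculum 0.5-5 × 10^4 CFU/mL, checked in a Bürker chamber. Incubated dark, humid, 35 °C, read at 24 and 48 h visually and at 540 nm. MIC taken as ≥80% (yeasts) or ≥50% (filamentous) growth reduction versus control.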

Candida tropicalis [5] = experiment: Antifungal activity against Candida tropicalis 156 after 24 hrs by microdilution broth method; format: functional; details: Candida tropicalis, 156, 24 h; in short: as §3
Lichtheimia corymbifera [6] = experiment: Antifungal activity against Absidia corymbifera 272 after 48 hrs by microdilution broth method; format: functional; details: Lichtheimia corymbifera, 272, 48 h; in short: as §3
Klebsiella pneumoniae [7] = experiment: Antibacterial activity against Klebsiella pneumoniae D 11750/08 after 24 hrs by microdilution broth method; format: functional; details: D 11750/08, 24 h; in short: as §1
Staphylococcus aureus [8] = experiment: Antibacterial activity against Staphylococcus aureus CCM 4516/08 after 24 hrs by microdilution broth method; format: functional; details: CCM 4516/08, 24 h
[9] = test system: Staphylococcus epidermidis; experiment: Antibacterial activity against Staphylococcus epidermidis H 6966/08 after 24 hrs by microdilution broth method; format: functional; details: H 6966/08, 24 h; in short: as §1
Candida albicans [10] = experiment: Antifungal activity against Candida albicans ATCC 44859 after 48 hrs by microdilution broth method; format: functional; details: ATCC 44859, 48 h; in short: as §3
[11] = Selectivity index, ratio of CI50 for human HepG2 cells to MIC100 for Mycobacterium tuberculosis H37Rv 331/88
Pichia kudriavzevii [12] = experiment: Antifungal activity against Candida krusei E28 after 48 hrs by microdilution broth method; format: functional; details: E28, 48 h; in short: as §3
Mycobacterium avium [13] = experiment: Antimycobacterial activity against Mycobacterium avium 330/80 after 21 days; format: functional; details: 330/80, 504 h
[14] = test system: Staphylococcus epidermidis; experiment: Antibacterial activity against Staphylococcus epidermidis H 6966/08 after 48 hrs by microdilution broth method; format: functional; details: H 6966/08, 48 h; in short: as §1
Enterococcus sp. [15] = experiment: Antibacterial activity against Enterococcus sp. J 14365/08 after 24 hrs by microdilution broth method; format: functional; details: J 14365/08, 24 h; in short: as §1
Aspergillus fumigatus [16] = experiment: Antifungal activity against Aspergillus fumigatus 231 after 24 hrs by microdilution broth method; format: functional; details: Aspergillus fumigatus, 231, 24 h; in short: as §3
Trichosporon asahii [17] = experiment: Antifungal activity against Trichosporon asahii 1188 after 48 hrs by microdilution broth method; format: functional; details: Trichosporon asahii, 1188, 48 h; in short: as §3
Mycobacterium kansasii [18] = experiment: Antimycobacterial activity against Mycobacterium kansasii 235/80 after 14 days; format: functional; details: 235/80, 336 h; in short: as §2
Mycobacterium avium [19] = experiment: Antimycobacterial activity against Mycobacterium avium 330/80 after 14 days; format: functional; details: 330/80, 336 h
Escherichia coli [20] = experiment: Antibacterial activity against Escherichia coli CCM4517 after 48 hrs by microdilution broth method; format: functional; details: CCM4517, 48 h; in short: as §1
Pseudomonas aeruginosa [21] = experiment: Antibacterial activity against Pseudomonas aeruginosa CCM 1961 after 48 hrs by microdilution broth method; format: functional; details: CCM 1961, 48 h; in short: as §1
Klebsiella pneumoniae [22] = experiment: Antibacterial activity against ESBL-positive Klebsiella pneumoniae J 14368/08 after 48 hrs by microdilution broth method; format: functional; details: J 14368/08, 48 h; in short: as §1
Mycobacterium kansasii [23] = experiment: Antimycobacterial activity against Mycobacterium kansasii 235/80 after 7 days; format: functional; details: 235/80, 168 h; in short: as §2
Mycobacterium kansasii [24] = experiment: Antimycobacterial activity against Mycobacterium kansasii 6509/96 after 14 days; format: functional; details: 6509/96, 336 h; in short: as §2
Pseudomonas aeruginosa [25] = experiment: Antibacterial activity against Pseudomonas aeruginosa CCM 1961 after 24 hrs by microdilution broth method; format: functional; details: CCM 1961, 24 h; in short: as §1
Staphylococcus aureus [26] = experiment: Antibacterial activity against methicillin-resistant Staphylococcus aureus H 5996/08 after 24 hrs by microdilution broth method; format: functional; details: H 5996/08, 24 h
Candida tropicalis [27] = experiment: Antifungal activity against Candida tropicalis 156 after 48 hrs by microdilution broth method; format: functional; details: Candida tropicalis, 156, 48 h; in short: as §3
Staphylococcus aureus [28] = experiment: Antibacterial activity against Staphylococcus aureus CCM 4516/08 after 48 hrs by microdilution broth method; format: functional; details: CCM 4516/08, 48 h
Escherichia coli [29] = experiment: Antibacterial activity against Escherichia coli CCM4517 after 24 hrs by microdilution broth method; format: functional; details: CCM4517, 24 h; in short: as §1
Pichia kudriavzevii [30] = experiment: Antifungal activity against Candida krusei E28 after 24 hrs by microdilution broth method; format: functional; details: E28, 24 h; in short: as §3
[31] = test system: Trichophyton mentagrophytes; experiment: Antifungal activity against Trichophyton mentagrophytes 445 after 48 hrs by microdilution broth method; format: functional; details: Trichophyton mentagrophytes, 445, 48 h
Mycobacterium kansasii [32] = experiment: Antimycobacterial activity against Mycobacterium kansasii 235/80 after 21 days; format: functional; details: 235/80, 504 h; in short: as §2
Mycobacterium kansasii [33] = experiment: Antimycobacterial activity against Mycobacterium kansasii 6509/96 after 21 days; format: functional; details: 6509/96, 504 h; in short: as §2
Lichtheimia corymbifera [34] = experiment: Antifungal activity against Absidia corymbifera 272 after 24 hrs by microdilution broth method; format: functional; details: Lichtheimia corymbifera, 272, 24 h; in short: as §3
Aspergillus fumigatus [35] = experiment: Antifungal activity against Aspergillus fumigatus 231 after 48 hrs by microdilution broth method; format: functional; details: Aspergillus fumigatus, 231, 48 h; in short: as §3
Candida albicans [36] = experiment: Antifungal activity against Candida albicans ATCC 44859 after 24 hrs by microdilution broth method; format: functional; details: ATCC 44859, 24 h; in short: as §3
Nakaseomyces glabratus [37] = experiment: Antifungal activity against Candida glabrata 20/I after 24 hrs by microdilution broth method; format: functional; in short: as §3
HepG2 = experiment: Cytotoxicity against human HepG2 cells after 24 hrs […]; format: cell-based; details: HepG2, 24 h
[38] = test system: Mycobacterium tuberculosis; experiment: Antimycobacterial activity against Mycobacterium tuberculosis H37Rv 331/88 after 21 days; format: functional; details: H37Rv 331/88, 504 h
Klebsiella pneumoniae [39] = experiment: Antibacterial activity against Klebsiella pneumoniae D 11750/08 after 48 hrs by microdilution broth method; format: functional; details: D 11750/08, 48 h; in short: as §1
Trichosporon asahii [40] = experiment: Antifungal activity against Trichosporon asahii 1188 after 24 hrs by microdilution broth method; format: functional; details: Trichosporon asahii, 1188, 24 h; in short: as §3
[41] = test system: Trichophyton mentagrophytes; experiment: Antifungal activity against Trichophyton mentagrophytes 445 after 24 hrs by microdilution broth method; format: functional; details: Trichophyton mentagrophytes, 445, 24 h
[42] = test system: Mycobacterium tuberculosis; experiment: Antimycobacterial activity against Mycobacterium tuberculosis H37Rv 331/88 after 14 days; format: functional; details: H37Rv 331/88, 336 h
Klebsiella pneumoniae [43] = experiment: Antibacterial activity against ESBL-positive Klebsiella pneumoniae J 14368/08 after 24 hrs by microdilution broth method; format: functional; details: J 14368/08, 24 h; in short: as §1

Structure (SMILES): O=C(Nc1cc(C(F)(F)F)cc(C(F)(F)F)c1)c1ccc([N+](=O)[O-])cc1O
- MIC (Enterococcus sp. [1]): 125 µM (≈ 49.3 µg/mL)
- MIC (Mycobacterium kansasii [2]): 16 µM (≈ 6.31 µg/mL)
- MIC (Staphylococcus aureus [3]): 0.98 µM (≈ 0.386 µg/mL)
- MIC (Nakaseomyces glabratus [4]): > 500 µM
- MIC (Candida tropicalis [5]): > 500 µM
- MIC (Lichtheimia corymbifera [6]): > 500 µM
- MIC (Klebsiella pneumoniae [7]): > 500 µM
- MIC (Staphylococcus aureus [8]): 1.95 µM (≈ 0.769 µg/mL)
- MIC [9]: 1.95 µM (≈ 0.769 µg/mL)
- MIC (Candida albicans [10]): > 500 µM
- Selectivity Index [11]: 0.55
- MIC (Pichia kudriavzevii [12]): > 500 µM
- MIC (Mycobacterium avium [13]): 32 µM (≈ 12.6 µg/mL)
- MIC [14]: 1.95 µM (≈ 0.769 µg/mL)
- MIC (Enterococcus sp. [15]): 62.5 µM (≈ 24.6 µg/mL)
- MIC (Aspergillus fumigatus [16]): > 500 µM
- MIC (Trichosporon asahii [17]): > 500 µM
- MIC (Mycobacterium kansasii [18]): 16 µM (≈ 6.31 µg/mL)
- MIC (Mycobacterium avium [19]): 32 µM (≈ 12.6 µg/mL)
- MIC (Escherichia coli [20]): > 500 µM
- MIC (Pseudomonas aeruginosa [21]): > 500 µM
- MIC (Klebsiella pneumoniae [22]): > 500 µM
- MIC (Mycobacterium kansasii [23]): 8 µM (≈ 3.15 µg/mL)
- MIC (Mycobacterium kansasii [24]): 16 µM (≈ 6.31 µg/mL)
- MIC (Pseudomonas aeruginosa [25]): > 500 µM
- MIC (Staphylococcus aureus [26]): 0.98 µM (≈ 0.386 µg/mL)
- MIC (Candida tropicalis [27]): > 500 µM
- MIC (Staphylococcus aureus [28]): 1.95 µM (≈ 0.769 µg/mL)
- MIC (Escherichia coli [29]): > 500 µM
- MIC (Pichia kudriavzevii [30]): > 500 µM
- MIC [31]: > 500 µM
- MIC (Mycobacterium kansasii [32]): 16 µM (≈ 6.31 µg/mL)
- MIC (Mycobacterium kansasii [33]): 16 µM (≈ 6.31 µg/mL)
- MIC (Lichtheimia corymbifera [34]): > 500 µM
- MIC (Aspergillus fumigatus [35]): > 500 µM
- MIC (Candida albicans [36]): > 500 µM
- MIC (Nakaseomyces glabratus [37]): > 500 µM
- IC50 (HepG2): 4.4 µM
- MIC [38]: 8 µM (≈ 3.15 µg/mL)
- MIC (Klebsiella pneumoniae [39]): > 500 µM
- MIC (Trichosporon asahii [40]): > 500 µM
- MIC [41]: > 500 µM
- MIC [42]: 4 µM (≈ 1.58 µg/mL)
- MIC (Klebsiella pneumoniae [43]): > 500 µM
